Assay results from the array DNA melting data of Ke et al. (doi:10.1101/2024.01.08.574731).

What was measured:
[1] = folding enthalpy; higher = less favourable; fluorescence melt of hairpins on a sequencing array, two-state fit; details: sodium 0.088 M
In short: (§1)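 Library hairpins on a sequenced MiSeq flow cell carried annealed Cy3 and quencher oligos, and their Cy3 fluorescence was imaged in 50 mM Na-HEPES pH 8.0 with 25 mM NaCl, in 2.5 °C steps up to 60 °C. Signals were normalised to Cy3 before quenching and to control constructs. Melting temperature and folding enthalpy were obtained from bootstrapped two-state fits, combined by inverse-variance weighting across four replicates, and the fitted temperatures were then raised by 9.35 °C to match UV melts.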

[2] = melting temperature; fluorescence melt of hairpins on a sequencing array, two-state fit, raised by 9.35 °C to match UV melts; details: sodium 0.088 M
In short: as §1

Sequence	folding enthalpy [1]	Tm [2]
GGTTAGGGAAACCTAGCC ((.((((....)))).))	-27.2 kcal/mol	46.3 °C
GTGCATCGAAAGATCAC (((.(((....))))))	-24.2 kcal/mol	46.8 °C
GTGTTAGGAAACCAACAC (((((.(....).)))))	-28.9 kcal/mol	40 °C
GGTGTTTCGAAAGAAACC (((..(((....))))))	-13.2 kcal/mol	42.5 °C
GTGCCGCGAAAGCGTCAC (((.(((....))).)))	-29.1 kcal/mol	61.7 °C
GGTCCCGAAAGGGACACC ((((((....)))..)))	-8.21 kcal/mol	54.5 °C
GGCACAGAAATGTGCC ((((((....))))))	-35.9 kcal/mol	66.5 °C
GATCCATGAGTGGATC ((((((....))))))	-35.3 kcal/mol	55 °C
GATCCGCCCCCGGATC ((((((....))))))	-40.6 kcal/mol	56.5 °C
GAGGCGGGAAACTGCCTC (((((.(....).)))))	-39.1 kcal/mol	61.1 °C
GGCCTCGGAAACGGGGTC (.((.((....)).)).)	-37.2 kcal/mol	48.6 °C
GCGAGCCCTCGC ((((....))))	-26 kcal/mol	55 °C
GGCTCCGAAAGGACGGCC ((((((....)))..)))	-20.8 kcal/mol	51.2 °C
GATCAACTCTTTGATC ((((((....))))))	-37.5 kcal/mol	45.1 °C
GATCAATCTCTTGATC ((((((....))))))	-30.1 kcal/mol	43.2 °C
GATCCTTTGTAGGATC ((((((....))))))	-39.7 kcal/mol	52.6 °C
GACTGCGGAAACGTGGTC (((..((....))..)))	-32.8 kcal/mol	46.5 °C
GGCTCTCGAAAGAGCGCC (((.(((....))).)))	-34.6 kcal/mol	56.4 °C
GCGTGCGAACGC ((((....))))	-18.2 kcal/mol	69 °C
GAAAAAGCGAAAGCTTTC (((..(((....))))))	-12.1 kcal/mol	33.2 °C
GAATTACGAAAGTATTTC (((.(((....))).)))	-19.6 kcal/mol	35.2 °C
GATCAGCTCGCTGATC ((((((....))))))	-57.4 kcal/mol	62.9 °C
GCTGCCGAAAGGCGTAGC ((((((....)))..)))	-17.2 kcal/mol	50.5 °C
GCGCCCGAAAGGGTTCGC ((((((....)))..)))	-17.7 kcal/mol	54.6 °C

Sequence	folding enthalpy [1]	Tm [2]
GTAGACGAAAGTCTGTAC ((((((....)))..)))	-11.6 kcal/mol	36.8 °C
GCGATAGAAATATCGC ((((((....))))))	-41.7 kcal/mol	58.3 °C
GATCGGAACGCCGATC ((((((....))))))	-41.2 kcal/mol	54.7 °C
GATTCGGGAAACCGAACC (.(((((....))))).)	-13.7 kcal/mol	40.2 °C
GCGCGGCGAAAGCTACGC (((..((....))..)))	-19.8 kcal/mol	64.1 °C
GATCTCGGGCGAGATC ((((((....))))))	-30.4 kcal/mol	55.2 °C
GATCCGTGAGCGGATC ((((((....))))))	-35.6 kcal/mol	65.9 °C
GCCATGCGAAAGCCGGGC (((..((....))..)))	-26.1 kcal/mol	55.3 °C
GAATATGGAAACGTATTC (((((.(....).)))))	-25.3 kcal/mol	34.2 °C
GGCCCTGGAAACAGGACC ((.((((....)))).))	-35.3 kcal/mol	51 °C
AACATGAAAATGTT (((((....)))))	-14.7 kcal/mol	33.6 °C
GCACGCGAAAGCGACTGC ((((((....)))..)))	-12.6 kcal/mol	43.8 °C
GTAATGCGAAAGCAGTAC (((.(((....))).)))	-30.6 kcal/mol	53.4 °C
GCAAATCCGAAAGGATGC (((..(((....))))))	-17.5 kcal/mol	47.8 °C
GATCCATTCGTGGATC ((((((....))))))	-41.1 kcal/mol	55.3 °C
CGGCGCGGAAACGCCCG (((.(((....))))))	-16.7 kcal/mol	56.5 °C
GCATGAGGAAACCCATGC (((((.(....).)))))	-36.8 kcal/mol	48.6 °C
GGAACCGAAAGGTCTCC ((((((....))).)))	-22.1 kcal/mol	44.7 °C
GCGTTGCCGAAAGGCCGC (((..(((....))))))	-16.6 kcal/mol	55.6 °C
GAGTGCGGAAACGCGCTC (((.(((....))).)))	-31.7 kcal/mol	66.1 °C
GAGCGTGGAAACACGTTC ((.((((....)))).))	-24.7 kcal/mol	52.5 °C
CGCGGAGCGATCCGCG ((((((....))))))	-23.5 kcal/mol	62.2 °C
GATCTCCGGTGAGATC ((((((....))))))	-35.5 kcal/mol	52 °C
GCTAATGGAAACATTGGC ((.((((....)))).))	-41.2 kcal/mol	45.6 °C

Sequence	folding enthalpy [1]	Tm [2]
GCTTCACGAAAGTGAGC (((.(((....))))))	-17.8 kcal/mol	51 °C
GGCCACGGAAACACGGCC ((((..(....)..))))	-32.5 kcal/mol	47.8 °C
GTATGCGGAAACGTATAC ((((.((....)).))))	-31 kcal/mol	46.5 °C
GCCATGCGAAAGCCCGGC (((..((....))..)))	-22.9 kcal/mol	43.1 °C
GGGTGGTCGAAAGACCCC (((..(((....))))))	-15.8 kcal/mol	53.4 °C
GTCAAGGGAAACTTTGAC (((((.(....).)))))	-26.4 kcal/mol	40.3 °C
GATACAGGAAACTGTGTC ((.((((....)))).))	-25.9 kcal/mol	44.9 °C
GCCAGGCGAAAGCCGTGC ((..(((....)))..))	-13.6 kcal/mol	50 °C
GGTACTGCGAAAGCAACC (((..(((....))))))	-9.7 kcal/mol	28.8 °C
GGCAGAGGAAACTCCGCC (((.(((....))).)))	-28.1 kcal/mol	47.5 °C
GATCATTCCTATGATC ((((((....))))))	-31.5 kcal/mol	49.7 °C
GCCCGAACGAAAGTTGGC (((..(((....))))))	-19.2 kcal/mol	42.6 °C
GATCGGCCGCCGATC ((((((...))))))	-36.6 kcal/mol	55.7 °C
CCTATGAAAATAGG (((((....)))))	-14.2 kcal/mol	41.2 °C
GGAGGTACGAAAGTATCC (((..(((....))))))	-13 kcal/mol	32.9 °C
GCGTCCGAAAGGATACGC ((((((....)))..)))	-29.2 kcal/mol	55.5 °C
GATCTCTGCTGAGATC ((((((....))))))	-45.9 kcal/mol	53.7 °C
GCGGCTTCCCGC ((((....))))	-26.3 kcal/mol	58.2 °C
GACTCAGGAAACCGAGTC (((((.(....).)))))	-29.8 kcal/mol	46.2 °C
GAAGACGGAAACGTCTCC (.(((((....))))).)	-12.6 kcal/mol	39.3 °C
GCGTGAGGAAACTCACAC (.(((((....))))).)	-13.8 kcal/mol	42.3 °C
GTACGGGGAAACCCGCAC ((.((((....)))).))	-18.6 kcal/mol	54.3 °C
GTCCAAGCGAAAGCTGAC (((..(((....))))))	-14.4 kcal/mol	41.4 °C
GCGGTCAGCCGC ((((....))))	-27.7 kcal/mol	57.4 °C

Sequence	folding enthalpy [1]	Tm [2]
GCTCCTCCGAAAGGAAGC (((..(((....))))))	-15.9 kcal/mol	34.2 °C
GATCATACATATGATC ((((((....))))))	-40.7 kcal/mol	47.7 °C
GGATCAGCGAAAGCTTCC (((..(((....))))))	-12.7 kcal/mol	30.7 °C
GATCTAATTTAGATC ((((((...))))))	-30.8 kcal/mol	41.4 °C
GATCGGTGTCCCGATC ((((((....))))))	-38.3 kcal/mol	58.4 °C
CGCGGAAGCCTCCGCG ((((((....))))))	-31.3 kcal/mol	68.6 °C
GTGGTTGGAAACGACCAC (((((.(....).)))))	-41 kcal/mol	54.7 °C
GCACGGCGAAAGCCTGGC ((..(((....)))..))	-15.2 kcal/mol	51.7 °C
GATCGACATGTCGATC ((((((....))))))	-41.7 kcal/mol	61.3 °C
GGTAACGAAAGTTGGACC ((((((....)))..)))	-15.5 kcal/mol	26.8 °C
GTCATTCGAAAGAAAGAC (((.(((....))).)))	-30.6 kcal/mol	38.4 °C
GGCCGCGAAAGCGTCGCC ((((((....)))..)))	-16.7 kcal/mol	55.9 °C
GATCTGGAACAGATC ((((((...))))))	-37.7 kcal/mol	58.8 °C
GTCTCCGAAAGGATTGAC ((((((....)))..)))	-20 kcal/mol	35.5 °C
GGCCCCGGAAACGGAGCC (((.(((....))).)))	-31.1 kcal/mol	56.6 °C
GTGGCGGGAAACCGCTAC ((.((((....)))).))	-19.3 kcal/mol	58.3 °C
GGGAGTGGAAACGCTCCC (((((.(....).)))))	-38.9 kcal/mol	58 °C
GATCAAACCGTTGATC ((((((....))))))	-30.6 kcal/mol	42 °C
GGCGTTGGAAACAACACC ((.((((....)))).))	-33.6 kcal/mol	46.7 °C
GATTACGAAAGTATATC ((((((....))).)))	-17.1 kcal/mol	32.9 °C
GCTGAGCGAAAGCGGAGC (((..((....))..)))	-26.9 kcal/mol	62.4 °C
